Paper PMC2914798 (Biochimica et biophysica acta, 2010)
[ ]: non-standard residue; d: D form. The star is where a group is joined. Dnp = O=[N+]([O-])c1ccc(*)c([N+](=O)[O-])c1; Mca = COc1ccc2c(CC(=O)*)cc(=O)oc2c1

Columns and labels:
Format in all cases: biochemical
[1] = target: T1, Cath D (Homo sapiens, UniProt P07339); test: Enzyme digestion and cleavage site identification, Cath D; settings: high dose of Cath D, overnight hydrolysis; data not shown
[2] = target: T2, Cath E (Homo sapiens, UniProt P14091); test: Michaelis-Menten kinetics of substrate e hydrolysis by Cath E; settings: 6.8 nM Cath E, 50 mM sodium acetate pH 4.0, 10 minutes, 37 °C
T2 sequence (P14091 54-396): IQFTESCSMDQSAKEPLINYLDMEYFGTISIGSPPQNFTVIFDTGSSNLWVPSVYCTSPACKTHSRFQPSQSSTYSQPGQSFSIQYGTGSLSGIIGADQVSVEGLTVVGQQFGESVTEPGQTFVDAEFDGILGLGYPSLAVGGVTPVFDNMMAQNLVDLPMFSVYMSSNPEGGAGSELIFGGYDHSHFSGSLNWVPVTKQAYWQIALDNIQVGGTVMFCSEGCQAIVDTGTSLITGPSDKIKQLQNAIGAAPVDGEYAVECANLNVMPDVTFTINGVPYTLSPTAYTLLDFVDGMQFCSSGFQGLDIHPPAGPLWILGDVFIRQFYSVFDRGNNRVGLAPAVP
Summary of the method: (§1)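 Intramolecularly quenched Mca/Dnp FRET peptide, 5–100 µM, in 50 mM sodium acetate pH 4.0, with Cath E at 2.3, 4.5 or 6.8 nM, or Cath D up to 54 nM. Fluorescence (ex 340/em 405 nm) followed over 10 min. Initial velocity taken from the linear-phase slope. Vmax and Km from linear regression of the Hanes-Woolf plot (S/v vs S); kcat = Vmax/[Cath E]. Triplicate.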

[3] = target: T1, Cath D; test: Kinetics of substrate e hydrolysis by Cath D
Summary of the method: as §1

T1 sequence (P07339 65-412): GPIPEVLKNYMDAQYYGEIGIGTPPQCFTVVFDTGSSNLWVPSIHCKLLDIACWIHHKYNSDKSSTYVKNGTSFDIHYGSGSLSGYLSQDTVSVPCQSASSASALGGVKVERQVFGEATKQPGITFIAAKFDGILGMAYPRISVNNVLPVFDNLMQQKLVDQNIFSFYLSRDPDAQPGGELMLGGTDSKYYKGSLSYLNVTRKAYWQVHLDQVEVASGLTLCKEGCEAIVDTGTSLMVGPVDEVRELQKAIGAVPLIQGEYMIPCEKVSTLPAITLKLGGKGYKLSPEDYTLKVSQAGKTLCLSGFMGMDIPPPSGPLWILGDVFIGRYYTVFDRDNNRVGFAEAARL

## Mca-AGFSLPAK(Dnp)[dR]-NH2 (SMILES COc1ccc2c(CC(=O)N[C@@H](C)C(=O)NCC(=O)N[C@@H](Cc3ccccc3)C(=O)N[C@@H](CO)C(=O)N[C@@H](CC(C)C)C(=O)N3CCC[C@H]3C(=O)N[C@@H](C)C(=O)N[C@@H](CCCCNc3ccc([N+](=O)[O-])cc3[N+](=O)[O-])C(=O)N[C@H](CCCNC(=N)N)C(N)=O)cc(=O)oc2c1) [Substrate e]
[1]
  cleavage sites by Cath D: two minor cleavage sites were identified, one is between the P1 and P1’ sites (-Leu^5-Pro^6-) and a secondary site was found between P3 and P4 positions (-Gly^2-Phe^3-)
[2]
  Kcat/Km (catalytic efficiency), Cath E: 16.7 µM^−1.S^−1
[3]; up to 54 nM Cath D, same measurement conditions (50 mM sodium acetate pH 4.0)
  Kcat/Km (catalytic efficiency), Cath D: NM ^§
[3]; up to 54 nM of Cath D, 50 mM sodium acetate pH 4.0
  cleavage by Cath D: no measurable cleavage
